From ChEMBL document CHEMBL4431307, “Dehydroleucodine, a Sesquiterpene Lactone from Gynoxys verrucosa, Demonstrates Cytotoxic Activity against Human Leukemia Cells” (J Nat Prod, 2016)
Calls of active or inactive are those of the source. The rule behind the calls is not given here.

Experiments:
HL-60 [1] = assay: Cytotoxicity against human HL60 cells assessed as decrease in cell viability after 48 hrs […]; format: functional; conditions: HL-60, 48 h, read-out: LD50 (the source's name)
Method in brief: (§1)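 AML cell lines seeded at 0.5 million cells/mL (counted by Trypan Blue exclusion) and exposed to varying concentrations in triplicate for 48 h. Read-out by flow cytometry after annexin V (FITC or PE) and 7-AAD staining, at least 50 000 events per condition; annexin V/7AAD double-negative cells scored viable. Value reported as LD50.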

Kasumi 1 [2] = assay: Cytotoxicity against human Kasumi-1 cells assessed as decrease in cell viability after 48 hrs by […]; format: functional; conditions: Kasumi 1, 48 h, read-out: LD50 (the source's name); method in brief: as §1
KG-1 [3] = assay: Cytotoxicity against human KG1 cells assessed as decrease in cell viability after 48 hrs […]; format: functional; conditions: KG-1, 48 h, read-out: LD50 (the source's name); method in brief: as §1
MOLM-13 [4] = assay: Cytotoxicity against human MOLM13 cells assessed as decrease in cell viability after 48 hrs […]; format: functional; conditions: MOLM-13, 48 h, read-out: LD50 (the source's name); method in brief: as §1
MV4-11 [5] = assay: Cytotoxicity against human MV4-11 cells assessed as decrease in cell viability after 48 hrs […]; format: functional; conditions: MV4-11, 48 h, read-out: LD50 (the source's name); method in brief: as §1
THP-1 [6] = assay: Cytotoxicity against human THP1 cells assessed as decrease in cell viability after 48 hrs […]; format: functional; conditions: THP-1, 48 h, read-out: LD50 (the source's name); method in brief: as §1
TUR [7] = assay: Cytotoxicity against human TUR cells assessed as decrease in cell viability after 48 hrs […]; format: functional; conditions: read-out: LD50 (the source's name); method in brief: as §1
U-937 [8] = assay: Cytotoxicity against human U937 cells assessed as decrease in cell viability after 48 hrs […]; format: functional; conditions: U-937, 48 h, read-out: LD50 (the source's name); method in brief: as §1
MOLM-13 [9] = assay: Upregulation of heme oxygenase 1 in human MOLM13 cells at 20 uM after 6 hrs by qRT-PCR analysis; format: functional, cell-based
Method in brief: (§2)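 MOLM-13 cells at 0.5 million/mL were treated 6 h with 20 μM compound, then total RNA was extracted. One-step TaqMan RT-qPCR was run: RT 48 °C 15 min, then 95 °C 10 min, then 40 cycles of 95 °C 15 s and 60 °C 1 min. Singleplex reactions were in triplicate, with fold change by the 2^-ΔΔCt method.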

MOLM-13 [10] = assay: Upregulation of HSPA1A in human MOLM13 cells at 20 uM after 6 hrs by qRT-PCR analysis; format: functional, cell-based; method in brief: as §2
MOLM-13 [11] = assay: Downregulation of NF-kappaB1A transcription in human MOLM13 cells at 20 uM after 6 hrs by qRT-PCR analysis; format: functional, cell-based; method in brief: as §2
Homo sapiens [12] = species: Homo sapiens; assay: Inhibition of NF-kappaB p65 phosphorylation in human MOLM13 cells at 5 to 20 uM after 6 hrs by Western blot analysis; format: cell-based
Method in brief: (§3)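 MOLM-13 cells at 0.5 million/mL were treated 6 h and lysed on ice for 30 min in Tris pH 7.5/NaCl/Triton/SDS buffer with phosphatase and protease inhibitors. Lysates were run on 10% SDS-PAGE and blotted to PVDF. Membranes were probed separately for phospho-p65 and total p65 at 4 °C overnight, detected with IRDye secondaries by infrared imaging, with total p65 as loading control.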

MOLM-13 [13] = assay: Effect on total NF-kappaB p65 level in human MOLM13 cells at 5 to 20 uM after 6 hrs by Western blot analysis; format: cell-based; conditions: molm-13, 6 h; method in brief: as §3
Homo sapiens [14] = species: Homo sapiens; assay: Inhibition of NF-kappaB DNA binding activity in human MOLM13 cells by ELISA; format: cell-based
Method in brief: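 p65 DNA-binding ELISA in MOLM-13 cells, with TNFα as positive control, run in triplicate.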

Homo sapiens [15] = species: Homo sapiens; assay: Inhibition of NF-kappaB in human MOLM13 cells assessed as CDK6 gene expression at 10 to 20 uM after 6 hrs by Western blot analysis; format: cell-based
Homo sapiens [16] = species: Homo sapiens; assay: Inhibition of NF-kappaB in human MOLM13 cells assessed as MYB gene expression at 10 to 20 uM after 6 hrs by Western blot analysis; format: cell-based
KB = assay: Cytotoxicity against human KB cells assessed as decrease in cell viability after 72 hrs by MTT assay; format: functional, cell-based
HeLa S3 = assay: Cytotoxicity against human HeLaS3 cells assessed as decrease in cell viability after 72 to 96 hrs by MTT assay; format: functional, cell-based
MCF7 = assay: Cytotoxicity against human MCF7 cells assessed as decrease in cell viability after 72 to 96 hrs by MTT assay; format: functional, cell-based
Bone marrow cell [17] = assay: Cytotoxicity against human bone marrow cells assessed as decrease in cell viability at 20 uM after 48 hrs by annexin V-FITC/7-AAD staining based flow cytometry relative to control
Method in brief: (§4)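 Bone marrow and peripheral blood mononuclear cells from healthy donors were isolated by Ficoll density gradient. They were held 1 h in serum-free medium with rhFLT-3 ligand 50 ng/mL, rhSCF 50 ng/mL, rhIL-3 20 ng/mL and rhIL-6 20 ng/mL before drug. Treatment ran 48 h, and viability was read by annexin V/7-AAD flow cytometry relative to untreated control.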

PBMC [18] = assay: Cytotoxicity against human peripheral blood mononuclear cells assessed as decrease in cell viability at 20 uM after 48 hrs by annexin V-FITC/7-AAD staining based flow cytometry relative to control; method in brief: as §4
HL-60 [19] = assay: Cytotoxicity against human HL60 cells assessed as decrease in cell viability at 20 uM after 48 hrs by annexin V-FITC/7-AAD staining based flow cytometry relative to control; format: functional
Method in brief: (§5)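 AML cell lines kept at 0.5 million cells/mL and treated in triplicate for 48 h. Cells were stained with annexin V (FITC or PE) plus 7-AAD, and at least 50 000 events were recorded per condition by flow cytometry. Annexin V-/7-AAD- cells were scored viable, with viability taken relative to untreated control.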

Kasumi 1 [20] = assay: Cytotoxicity against human Kasumi-1 cells assessed as decrease in cell viability at 20 uM after 48 hrs by annexin V-FITC/7-AAD staining based flow cytometry relative to control; format: functional; method in brief: as §5
KG-1 [21] = assay: Cytotoxicity against human KG1 cells assessed as decrease in cell viability at 20 uM after 48 hrs by annexin V-FITC/7-AAD staining based flow cytometry relative to control; format: functional; method in brief: as §5
MOLM-13 [22] = assay: Cytotoxicity against human MOLM13 cells assessed as decrease in cell viability at 20 uM after 48 hrs by annexin V-FITC/7-AAD staining based flow cytometry relative to control; format: functional; method in brief: as §5
MV4-11 [23] = assay: Cytotoxicity against human MV4-11 cells assessed as decrease in cell viability at 20 uM after 48 hrs by annexin V-FITC/7-AAD staining based flow cytometry relative to control; format: functional; method in brief: as §5
THP-1 [24] = assay: Cytotoxicity against human THP1 cells assessed as decrease in cell viability at 20 uM after 48 hrs by annexin V-FITC/7-AAD staining based flow cytometry relative to control; format: functional; method in brief: as §5
TUR [25] = assay: Cytotoxicity against human TUR cells assessed as decrease in cell viability at 20 uM after 48 hrs by annexin V-FITC/7-AAD staining based flow cytometry relative to control; format: functional; method in brief: as §5
U-937 [26] = assay: Cytotoxicity against human U937 cells assessed as decrease in cell viability at 20 uM after 48 hrs by annexin V-FITC/7-AAD staining based flow cytometry relative to control; format: functional; method in brief: as §5
Leukemia cell = assay: Cytotoxicity against primary leukemia cells isolated from human AML patient assessed as cell death after 48 hrs by […]; format: functional; conditions: read-out: LD50 (the source's name)
Bone marrow cell [27] = assay: Cytotoxicity against human bone marrow cells assessed as decrease in cell viability at 50 uM after 48 hrs by annexin V-FITC/7-AAD staining based flow cytometry relative to control; method in brief: as §4
PBMC [28] = assay: Cytotoxicity against human peripheral blood mononuclear cells assessed as decrease in cell viability at 50 uM after 48 hrs by annexin V-FITC/7-AAD staining based flow cytometry relative to control; method in brief: as §4

Structure (SMILES)	CC50 (HL-60 [1]) [µM]	CC50 (Kasumi 1 [2]) [µM]	CC50 (KG-1 [3]) [µM]	CC50 (MOLM-13 [4]) [µM]	CC50 (MV4-11 [5]) [µM]	CC50 (THP-1 [6]) [µM]	CC50 (TUR [7]) [µM]	CC50 (U-937 [8]) [µM]	Activity (MOLM-13 [9])	Activity (MOLM-13 [10])	Activity (MOLM-13 [11])	inhibition (Homo sapiens [12])	Activity (MOLM-13 [13])	inhibition (Homo sapiens [14])	inhibition (Homo sapiens [15])	inhibition (Homo sapiens [16])	further results
C=C1C(=O)O[C@@H]2[C@@H]1CC/C(C)=C/CC[C@]1(C)O[C@H]21	13.9	3.6	> 20	3.4	8.6	> 20	7.4	8.4	Active	Active	Active	Active	Non-Toxic	Active	Active	Active	–
C=C1C(=O)O[C@@H]2[C@H]3C(C)=CC(=O)C3=C(C)CC[C@@H]12 [DEHYDROLEUCODIN]	14.1	12.9	18.7	12.6	5	16.8	12.2	18.9	Active	Active	Active	Active	Non-Toxic	Active	Active	Active	IC50 (KB): 5.3 µM; IC50 (HeLa S3): 10 µM; IC50 (MCF7): 5 µM; Activity (Bone marrow cell [17]): Non-Toxic; Activity (PBMC [18]): Non-Toxic; Activity (HL-60 [19]): Active; Activity (Kasumi 1 [20]): Active; Activity (KG-1 [21]): Active; Activity (MOLM-13 [22]): Active; Activity (MV4-11 [23]): Active; Activity (THP-1 [24]): Active; Activity (TUR [25]): Active; Activity (U-937 [26]): Active; CC50 (Leukemia cell): 9.4 µM
CC1=CC(=O)C2=C(C)CC[C@@H]3[C@H](OC(=O)[C@H]3C)[C@@H]12 [DESACETOXYMATRICARIN]	> 20	> 20	> 20	> 20	> 20	> 20	> 20	> 20	Active	Active	Active	–	–	inactive	–	–	Activity (Bone marrow cell [27]): Non-Toxic; Activity (PBMC [28]): Non-Toxic
